The source made the active and inactive calls. The rule behind the calls is not given here.
Assays:
NCI-H929 [1] = assay: Induction of apoptosis in human NCI-H929 cells assessed as necrotic cells preincubated in presence of 5 micromol/L UNC1999 for 48 hrs followed by compound addition at 2 micromol/L incubated for 12 hrs by annexin V/PI staining based flow cytometry (reference value: 2.61%); type: functional; settings: dose 2 µmol/L, at 2 µM
OPM-2/BTZ [2] = assay: Synergistic activity against human OPM-2/BTZ cells assessed as combination index preincubated in presence of 5 uM GSK126 for 72 hrs followed by compound addition at 0.5 uM incubated for 48 hrs by MTT assay; type: functional
OPM-2 [3] = assay: Synergistic activity against human OPM-2 cells assessed as combination index preincubated in presence of 1.25 uM GSK126 for 72 hrs followed by compound addition at 1.25 uM incubated for 48 hrs by MTT assay; type: functional
MM1.S [4] = assay: Upregulation of BIM mRNA expression in human MM1.S cells at 1 micromol/L after 24 hrs by qRT-PCR analysis; type: functional, cell-based; settings: dose 1.0 µmol/L
NCI-H929 [5] = assay: Synergistic activity against human NCI-H929 cells assessed as combination index […] compound addition at 0.125 uM incubated for 48 hrs by MTT assay; type: functional
Method in brief: (§1)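 Cells were exposed to the EZH2/EZH1 inhibitor (UNC1999 or GSK126) for 72 h in total, with the Akt inhibitor added for the last 48 h. Viability was read by MTS assay relative to untreated control cells, in triplicate. The combination index for each dose pair came from isobologram analysis.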

NCI-H929 [6] = assay: Downregulation of E2F2 mRNA expression in human NCI-H929 cells incubated at 0.3 to 3 micromol/L for 24 hrs by qRT-PCR analysis; type: functional, cell-based; settings: dose 0.3-3 µmol/L
Method in brief: (§2)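 MM.1S and H929 cells given TAS-117 at the indicated doses for 24 h. mRNA measured by RT-qPCR, fold change after normalization to GAPDH; SD of triplicates; significance versus untreated control.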

OPM-2 [7] = assay: Synergistic activity against human OPM-2 cells assessed as combination index preincubated in presence of 1.25 uM UNC1999 for 72 hrs followed by compound addition at 1.25 uM incubated for 48 hrs by MTT assay; type: functional
OPM-2/BTZ [8] = assay: Synergistic activity against human OPM-2/BTZ cells assessed as combination index preincubated in presence of 2.5 uM GSK126 for 72 hrs followed by compound addition at 0.5 uM incubated for 48 hrs by MTT assay; type: functional
MM1.S [9] = assay: Downregulation of EZH2 mRNA expression in human MM1.S cells at 0.3 to 3 micromol/L after 24 hrs by qRT-PCR analysis; type: functional, cell-based; settings: dose 0.3-3 µmol/L; method in brief: as §2
NCI-H929 [10] = assay: Upregulation of p27 protein expression in human NCI-H929 cells incubated at 0.3 to 3 micromol/L for 48 hrs by Western blot analysis; type: functional, cell-based; settings: dose 0.3-3 µmol/L
MM1.S [11] = assay: Synergistic activity against human MM.1S cells assessed as combination index […] compound addition at 0.25 uM incubated for 48 hrs by MTT assay; type: functional; method in brief: as §1
OPM-2 [12] = assay: Synergistic activity against human OPM-2 cells assessed as combination index preincubated in presence of 2.5 uM GSK126 for 72 hrs followed by compound addition at 1.25 uM incubated for 48 hrs by MTT assay; type: functional
NCI-H929 [13] = assay: Induction of apoptosis in human NCI-H929 cells assessed as late apoptotic cells at 2 micromol/L incubated for 12 hrs by annexin V/PI staining based flow cytometry (reference value: […]%); type: functional; settings: dose 2 µmol/L
OPM-2/BTZ [14] = assay: Synergistic activity against human OPM-2/BTZ cells assessed as combination index preincubated in presence of 1.25 uM GSK126 for 72 hrs followed by compound addition at 2 uM incubated for 48 hrs by MTT assay; type: functional
NCI-H929 [15] = assay: Synergistic activity against human NCI-H929 cells assessed as combination index […] at 0.5 uM incubated for 48 hrs by […]; type: functional; method in brief: as §1
MM1.S [16] = assay: Induction of apoptosis in human MM1.S cells assessed as viable cells preincubated in presence of 5 micromol/L UNC1999 for 48 hrs followed by compound addition at 2 micromol/L incubated for 12 hrs by annexin V/PI staining based flow cytometry (reference value: 88.2%); type: functional; settings: dose 2 µmol/L, at 2 µM
OPM-2 [17] = assay: Synergistic activity against human OPM-2 cells assessed as combination index preincubated in presence of 1.25 uM UNC1999 for 72 hrs followed by compound addition at 5 uM incubated for 48 hrs by MTT assay; type: functional
MM1.S [18] = assay: Upregulation of FOXO3 […] expression in human MM1.S cells assessed as enhanced nuclear accumulation at 1 micromol/L after 24 hrs by immunofluorescence staining; type: functional, cell-based; settings: dose 1.0 µmol/L
OPM-2/BTZ [19] = assay: Synergistic activity against human OPM-2/BTZ cells assessed as combination index preincubated in presence of 1.25 uM GSK126 for 72 hrs followed by compound addition at 1 uM incubated for 48 hrs by MTT assay; type: functional
MM1.S [20] = assay: Synergistic activity against human MM.1S cells assessed as combination index […] compound addition at 0.125 uM incubated for 48 hrs by […]; type: functional; method in brief: as §1
OPM-2/BTZ [21] = assay: Downregulation of E2F1 protein expression in human OPM-2/BTZ cells incubated at 0.3 to 3 micromol/L for 48 hrs by Western blot analysis; type: functional, cell-based; settings: dose 0.3-3 µmol/L
OPM-2/BTZ [22] = assay: Synergistic activity against human OPM-2/BTZ cells assessed as combination index preincubated in presence of 1.25 uM UNC1999 for 72 hrs followed by compound addition at 2 uM incubated for 48 hrs by MTT assay; type: functional
OPM-2/BTZ [23] = assay: Upregulation of EZH1 mRNA expression in human OPM-2/BTZ cells at 0.03 to 3 micromol/L after 6 to 48 hrs by qRT-PCR analysis; settings: dose 0.03-3 µmol/L, time 6-48 hrs
MM1.S [24] = assay: Downregulation of cyclin D1 protein expression in human MM1.S cells incubated at 0.3 to 3 micromol/L for 48 hrs by Western blot analysis; type: functional, cell-based; settings: dose 0.3-3 µmol/L
Method in brief: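 MM.1S and H929 cells given TAS-117 at the indicated doses for 48 h. Protein levels assessed by immunoblot.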

MM1.S [25] = assay: Upregulation of EZH1 mRNA expression in human MM1.S cells transduced with EZH1 at 0.3 micromol/L after 24 hrs by qRT-PCR analysis relative to control; type: functional, cell-based; settings: dose 0.3 µmol/L
Method in brief: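 MM.1S cells were transduced with lentiviral shRNA against EZH1 or luciferase (shLuc control). Cells were then given graded TAS-117 for 24 h. EZH1 mRNA was measured by qRT-PCR and normalized to GAPDH.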

OPM-2/BTZ [26] = assay: Synergistic activity against human OPM-2/BTZ cells assessed as combination index preincubated in presence of 2.5 uM GSK126 for 72 hrs followed by compound addition at 2 uM incubated for 48 hrs by MTT assay; type: functional
NCI-H929 [27] = assay: Downregulation of EZH2 mRNA expression in human NCI-H929 cells at 0.3 to 3 micromol/L after 24 hrs by qRT-PCR analysis; type: functional, cell-based; settings: dose 0.3-3 µmol/L; method in brief: as §2
OPM-2 [28] = assay: Synergistic activity against human OPM-2 cells assessed as combination index preincubated in presence of 5 uM GSK126 for 72 hrs followed by compound addition at 5 uM incubated for 48 hrs by MTT assay; type: functional

Structure (SMILES): C[C@]1(O)C[C@@](N)(c2ccc(-c3nc4n(c3-c3ccccc3)COc3ccncc3-4)cc2)C1 [PIFUSERTIB]
- Activity (NCI-H929 [1]): 2.15%
- CI (OPM-2/BTZ [2]): 1.112
- CI (OPM-2 [3]): 1.29
- Activity (MM1.S [4]): Active
- CI (NCI-H929 [5]): 0.858
- Activity (NCI-H929 [6]): Active
- CI (OPM-2 [7]): 1.33
- CI (OPM-2/BTZ [8]): 0.296
- Activity (MM1.S [9]): Active
- Activity (NCI-H929 [10]): Active
- CI (MM1.S [11]): 0.584
- CI (OPM-2 [12]): 1.462
- Activity (NCI-H929 [13]): 3.42%
- CI (OPM-2/BTZ [14]): 0.203
- CI (NCI-H929 [15]): 4.395
- Activity (MM1.S [16]): 33%
- CI (OPM-2 [17]): 1.743
- Activity (MM1.S [18]): Active
- CI (OPM-2/BTZ [19]): 0.923
- CI (MM1.S [20]): 0.751
- Activity (OPM-2/BTZ [21]): Active
- CI (OPM-2/BTZ [22]): 0.395
- Activity (OPM-2/BTZ [23]): Dose-Dependent Effect
- Activity (MM1.S [24]): Active
- Activity (MM1.S [25]): Active
- CI (OPM-2/BTZ [26]): 0.205
- Activity (NCI-H929 [27]): Active
- CI (OPM-2 [28]): 5.39
